Experimental findings from ChEMBL document CHEMBL3046278, “Design, synthesis and antifungal/insecticidal evaluation of novel cinnamide derivatives” (2011) are described below.

In brackets after ≈: the same amount, converted by molar mass.

Common to all, as to assay type: functional
One experiment deals with Botrytis cinerea. Kind of experiment: Antifungal activity against Botryotinia fuckeliana assessed as inhibition of mycelium growth at 50 ug/ml relative to control. In short, it runs like this: (§1)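 Mycelial growth inhibition on mycelial disks, compared with untreated control, using colony diameters: (control − treatment)/(control − disk diameter) × 100. Run twice, four replicates each.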

The subject of experiment [1] is Bursaphelenchus xylophilus. Kind of experiment: Nematicidal activity against Bursaphelenchus xylophilus assessed as mortality after 24 hr. To be noted: read-out: LD50 (the source's name).
In another experiment the test system is Rhizoctonia solani. Kind of experiment: Antifungal activity against Rhizoctonia solani assessed as inhibition of mycelium growth at 50 ug/ml relative to control. A digest of the protocol:
as §1

Experiment [2] has as its system Bursaphelenchus xylophilus. Kind of experiment: Nematicidal activity against Bursaphelenchus xylophilus assessed as mortality at 200 mg/L after 72 hr relative to control. A digest of the protocol: (§2)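 Compounds dissolved in acetone and diluted with distilled water to a 200 mg L-1 working solution. Distilled water served as blank, triplicate. Mortality counted at 24, 48 and 72 h, then corrected against the negative control with Abbott's formula.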

The test system of experiment [3] is Bursaphelenchus xylophilus. Kind of experiment: Nematicidal activity against Bursaphelenchus xylophilus assessed as mortality at 200 mg/L after 24 hr relative to control. A digest of the protocol: as §2
For experiment [4], the system named is Bursaphelenchus xylophilus. The experiment is described as follows: Nematicidal activity against Bursaphelenchus xylophilus assessed as mortality after 48 hr. To be noted: read-out: LD50 (the source's name).
Experiment [5] relates to Bursaphelenchus xylophilus. The experiment is described as follows: Nematicidal activity against Bursaphelenchus xylophilus assessed as mortality after 72 hr. To be noted: read-out: LD50 (the source's name).
The next experiment deals with Cytospora mali. The experiment is described as follows: Antifungal activity against Valsa mali assessed as inhibition of mycelium growth at 50 ug/ml relative to control. In short, it runs like this:
as §1

For experiment [6], the system named is Colletotrichum lindemuthianum. Kind of experiment: Antifungal activity against Colletotrichum lindemuthianum assessed as inhibition of mycelium growth at 50 ug/ml relative to control. In short, it runs like this: as §1
Experiment [7] has as its system Bursaphelenchus xylophilus. The experiment is described as follows: Nematicidal activity against Bursaphelenchus xylophilus assessed as mortality at 200 mg/L after 48 hr relative to control. A digest of the protocol:
as §2

A further experiment relates to Sclerotinia sclerotiorum. Kind of experiment: Antifungal activity against Sclerotinia sclerotiorum assessed as inhibition of mycelium growth at 50 ug/ml relative to control. A digest of the protocol: as §1
The test system of the next experiment is Phytophthora nicotianae. Kind of experiment: Antifungal activity against Phytophthora parasitica assessed as inhibition of mycelium growth at 50 ug/ml relative to control. A digest of the protocol: as §1

In the case of `CCc1ccc(/C(=C/C(=O)NCCc2ccccc2)c2ccnc(Cl)c2)cc1`, the inhibition at 50 µg/mL was found to be 50% with Botrytis cinerea; 22.4% in the experiment on Rhizoctonia solani; 20% in the experiment on Cytospora mali; 34.3% in experiment [6]; 44% in the experiment on Sclerotinia sclerotiorum; 26.8% with Phytophthora nicotianae. The LC50 in experiment [1] is 301 µg/mL (≈ 769 µM); in experiment [4], 174 µg/mL (≈ 445 µM); in [5] it was 114 µg/mL (≈ 291 µM). Moreover, the values for the Activity in experiment [2], in experiment [3] and in experiment [7] were 67.87%, 17.95% and 26.29%, respectively.

Consider `Cc1ccc(/C(=C/C(=O)NCCc2ccccc2)c2ccnc(Cl)c2)cc1C`, for which the inhibition at 50 µg/mL came out at 67% with Botrytis cinerea; 76.8% in the experiment on Rhizoctonia solani; 52% with Cytospora mali; 56% in experiment [6]; 72% in the experiment with Sclerotinia sclerotiorum; 1.61% in the experiment on Phytophthora nicotianae. Further, the values for the LC50 in experiment [1], in [4] and in experiment [5] were 430 µg/mL (≈ 1100 µM), 315 µg/mL (≈ 805 µM) and 252 µg/mL (≈ 646 µM), respectively. Further, the Activity was found to be 45.15% in [2], 14.73% in experiment [3] and 21.49% in experiment [7].

With `COc1ccc(CCNC(=O)/C=C(/c2ccc(C)cc2)c2ccnc(Cl)c2)cc1OC`, the inhibition at 50 µg/mL with Botrytis cinerea was found to be 59%; in the experiment on Rhizoctonia solani it was 82.6%; in the experiment on Cytospora mali it was 42%; in experiment [6], 55.2%; with Sclerotinia sclerotiorum, 42%; with Phytophthora nicotianae it was 0%. The LC50 in experiment [1] came out at 305 µg/mL (≈ 699 µM); in experiment [4], 178 µg/mL (≈ 409 µM); in [5], 126 µg/mL (≈ 289 µM). The results for the Activity in [2], in experiment [3] and in experiment [7] were 43.97%, 13.29% and 38.45%, respectively.

As for `CN(/C=C\c1ccccc1)C(=O)/C=C/c1ccccc1` [LANSIUMAMIDE B], the LC50 in experiment [1] turned out to be 8.38 µg/mL (≈ 31.8 µM); in experiment [4] it was 6.36 µg/mL (≈ 24.2 µM); in experiment [5], 5.38 µg/mL (≈ 20.4 µM). Besides, the Activity in experiment [2], in [3] and in experiment [7] was 100% throughout.
